We go through eight compounds from ChEMBL document CHEMBL3272196, “Synthesis and biological action of two glucocorticoid alkylating agents” (J Med Chem, 1977).

The nature of data set [1]: Alkylating activity of the compound assessed as alkylation of 4-(p-nitrobenzyl)pyridine after 20 mins by colorimetric analysis. The format is physicochemical. An outline of the steps:
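Test agent at 10⁻⁴ M in 1% Me₂SO in water; 3 mL aliquots heated 20 min in boiling water bath with 4-(p-nitrobenzyl)pyridine in acetate buffer pH 4.0. Purple adduct developed with 5.0 N NaOH, extracted into ethyl acetate, A540 read exactly 6 min after base. Value read off mechlorethamine standard curve, expressed relative to mechlorethamine.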

Data set [2] concerns L929. Briefly: Growth inhibition of mouse L929 cells after 6 days. The format is functional, cell-based. An outline of the steps:
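L929 mouse fibroblasts in monolayer in Joklik medium, steroids added in DMSO (0.1% of medium volume) early in growth. Cells harvested and counted 6 days later. Mean of three replicate cultures, expressed as percent of vehicle-control growth.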

The subject of data set [3] is L929. Briefly: Growth inhibition of mouse L929 cells at 3 x 10^-7 M preincubated for 48 hrs followed by compound washout. The format is functional, cell-based. In short, it runs like this: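 L929 monolayers (15 mL) dosed day 1, 18 h after seeding, at 3×10⁻⁷ M final, vehicle DMSO. Day 3 medium changed, half switched to steroid-free medium. Medium renewed every other day, cells per bottle counted. Mean and standard error of three replicate cultures.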

For data set [4], the target named is T1, Glucocorticoid receptor (Mus musculus) (UniProt P06537).
T1 sequence (whole entry): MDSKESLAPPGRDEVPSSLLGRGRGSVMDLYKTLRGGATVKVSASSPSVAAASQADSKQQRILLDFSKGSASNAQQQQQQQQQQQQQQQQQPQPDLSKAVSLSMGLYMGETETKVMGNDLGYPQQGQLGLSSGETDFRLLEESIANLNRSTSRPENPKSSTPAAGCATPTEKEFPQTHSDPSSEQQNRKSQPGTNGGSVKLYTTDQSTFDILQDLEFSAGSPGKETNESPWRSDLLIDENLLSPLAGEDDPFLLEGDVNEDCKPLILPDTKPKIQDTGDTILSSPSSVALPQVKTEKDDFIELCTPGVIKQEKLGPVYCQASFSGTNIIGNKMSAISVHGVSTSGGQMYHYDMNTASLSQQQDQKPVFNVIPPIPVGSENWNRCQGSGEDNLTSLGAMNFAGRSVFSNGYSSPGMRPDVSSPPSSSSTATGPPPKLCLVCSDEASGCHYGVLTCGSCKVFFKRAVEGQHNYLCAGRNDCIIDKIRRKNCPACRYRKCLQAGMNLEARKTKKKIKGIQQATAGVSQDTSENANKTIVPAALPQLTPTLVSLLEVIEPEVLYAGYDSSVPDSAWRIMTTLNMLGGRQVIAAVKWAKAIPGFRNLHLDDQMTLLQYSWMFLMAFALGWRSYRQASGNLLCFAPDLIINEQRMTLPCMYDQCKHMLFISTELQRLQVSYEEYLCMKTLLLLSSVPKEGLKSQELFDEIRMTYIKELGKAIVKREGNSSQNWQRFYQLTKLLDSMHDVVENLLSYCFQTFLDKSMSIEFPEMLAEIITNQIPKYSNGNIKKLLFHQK
The experiment in a line: (§1) Displacement of 1 x 10^-8 M of [1,2,3-3H]-triamcinolone acetonide from glucocorticoid receptor in soluble fraction of mouse L929 cells after 20 hrs. In kind it is cell-based.

The target in data set [5] is T2, Glucocorticoid receptor (Mus musculus, UniProt P06537).
T2 sequence (P06537 whole entry): T1 sequence (whole entry)
The data set is described as §1. The format is cell-based.

Data set [6] is described as follows: Alkylating activity of the compound assessed as alkylation of 4-(p-nitrobenzyl)pyridine at 10^-4 M after 20 mins by colorimetric analysis. In kind it is physicochemical. The following applies: 100 µM.
Data set [7] in a line: Alkylating activity of the compound assessed as alkylation of 4-(p-nitrobenzyl)pyridine at 10^-4 M after 20 mins by colorimetric analysis relative to mechlorethamine. The format is physicochemical. The note with it: 100 µM.
The target in data set [8] is T1, Glucocorticoid receptor (Mus musculus). The experiment in a line: Displacement of [1,2,3-3H]-triamcinolone acetonide from glucocorticoid receptor in soluble fraction of mouse L929 cells at 10^-6 M preincubated for 4 hrs followed by [3H]-triamcinolone acetonide addition measured after 18 hrs by double reciprocal plot analysis. The format is cell-based. An outline of the steps:
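L929 100 000g supernatant preincubated 4 h on ice with vehicle, 10⁻⁶ M agent or 10⁻⁷ M cortisol. Varied [3H]triamcinolone acetonide then added, incubation continued 18 h. Bound counted after Sephadex G-25 separation; nonspecific (3×10⁻⁵ M dexamethasone) subtracted. Specific binding plotted against free ligand and in double-reciprocal form.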

Data set [9] addresses T2, Glucocorticoid receptor. Briefly: Displacement of 2 x 10^-8 M of [1,2,3-3H]-triamcinolone acetonide from glucocorticoid receptor in soluble fraction of mouse L929 cells after 20 hrs. In kind it is cell-based. The following applies: read-out: Kd(app).
Data set [10] addresses T3, Estrogen receptor (Rattus norvegicus, UniProt P06211).
T3 sequence (P06211 whole entry): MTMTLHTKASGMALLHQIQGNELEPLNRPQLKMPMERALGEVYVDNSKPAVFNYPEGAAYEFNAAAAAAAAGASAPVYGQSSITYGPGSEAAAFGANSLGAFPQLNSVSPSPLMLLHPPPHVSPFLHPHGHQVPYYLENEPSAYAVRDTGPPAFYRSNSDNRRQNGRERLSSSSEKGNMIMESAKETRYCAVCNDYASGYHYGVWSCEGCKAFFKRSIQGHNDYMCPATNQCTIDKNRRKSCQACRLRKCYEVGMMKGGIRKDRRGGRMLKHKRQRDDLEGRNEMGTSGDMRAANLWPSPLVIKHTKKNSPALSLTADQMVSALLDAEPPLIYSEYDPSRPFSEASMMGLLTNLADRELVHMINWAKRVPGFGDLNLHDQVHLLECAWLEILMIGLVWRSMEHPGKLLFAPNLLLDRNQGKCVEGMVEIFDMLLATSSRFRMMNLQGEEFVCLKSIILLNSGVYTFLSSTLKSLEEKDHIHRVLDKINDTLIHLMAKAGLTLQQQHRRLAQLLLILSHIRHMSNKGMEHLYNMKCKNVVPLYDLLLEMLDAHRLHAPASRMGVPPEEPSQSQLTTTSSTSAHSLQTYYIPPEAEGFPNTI
The experiment in a line: Displacement of radiolabeled estradiol from estradiol receptor in rat uterine cytosol. Set-up: species or system Uterus.

Calls of active or inactive are those of the source. The calls are words filed in the database; no cut-off is given here.

As for `CC1(C)O[C@@H]2C[C@H]3[C@@H]4CCC5=CC(=O)C=C[C@]5(C)[C@@]4(F)[C@@H](O)C[C@]3(C)[C@]2(C(=O)CO)O1` [TRIAMCINOLONE ACETONIDE], in data set [1], the Activity result is reported as “Not Active”. Moreover, in data set [2], the “growth inhibition (GI)” value was “Active”. For the same compound, the “growth inhibition (GI)” value in data set [3] was “inactive”.

Consider `C[C@]1(c2ccccc2)O[C@@H]2C[C@H]3[C@@H]4CCC5=CC(=O)C=C[C@]5(C)[C@@]4(F)[C@@H](O)C[C@]3(C)[C@]2(C(=O)CO)O1`, for which, in data set [4], the inhibition result was “Active”.

In the case of `C[C@]12CCC(=O)C=C1CC[C@@H]1[C@@H]2[C@@H](O)C[C@@]2(C)[C@H]1CC[C@]2(O)C(=O)CO` [HYDROCORTISONE], the Activity entry in data set [1] is reported as “Not Active”. In addition, the “growth inhibition (GI)” value in [2] was “Active”.

As to `C[C@]12CCC(=O)C=C1CC[C@@H]1[C@@H]2[C@@H](O)C[C@@]2(C)[C@H]1CC[C@]2(O)C(=O)COC(=O)CCC(=O)O` [HYDROCORTISONE HEMISUCCINATE ANHYDROUS], the Kd in data set [5] was 190 nM.

For `C[C@]12CCC(=O)C=C1CC[C@@H]1[C@@H]2[C@@H](O)C[C@@]2(C)[C@H]1CC[C@]2(O)C(=O)COC(=O)N(CCCl)CCCl`, the figures for the Activity result in [6] and in data set [7] were “Active” and 20%, respectively. Moreover, the “growth inhibition (GI)” value in data set [2] is “Active”. In [8], the inhibition result was “inactive”. For the same compound, in data set [9], the Kd was found to be 430 nM.

`CC1(C)O[C@@H]2C[C@H]3[C@@H]4CCC5=CC(=O)C=C[C@]5(C)[C@@]4(F)[C@@H](O)C[C@]3(C)[C@]2(C(=O)COC(=O)N(CCCl)CCCl)O1`: the Activity entry is “Active” in data set [6] and 20% in data set [7]. The “growth inhibition (GI)” value in data set [2] is “Active”. Also, the “growth inhibition (GI)” value in data set [3] is “inactive”. Further, the Kd in data set [9] was found to be 7.5 nM.

Take `C[C@]12CCC(=O)C=C1CC[C@@H]1[C@@H]2[C@@H](O)C[C@@]2(C)[C@H]1CC[C@]2(O)C(=O)COP(=O)(O)O`: the inhibition entry in [4] was “inactive”.

In the case of `C[C@]12CC[C@@H]3c4ccc(OC(=O)Cc5ccc(N(CCCl)CCCl)cc5)cc4CC[C@H]3[C@@H]1CC[C@@H]2OC(=O)Cc1ccc(N(CCCl)CCCl)cc1` [ESTRADIOL MUSTARD], in [10], the Kd worked out at 3000 nM.
